Results from ChEMBL document CHEMBL3044924, “Design, synthesis, and insecticidal activities of phthalamides containing a hydrazone substructure” (2010).
In brackets after ≈: the same amount, converted by molar mass. Activity calls are given as the source filed them. No cut-off for these calls is given here.

Columns and labels:
Myzus persicae [1] = experiment: Insecticidal activity against adult Myzus persicae (green peach aphid) in compound treated cabbage leaves assessed as mortality at 12.5 mg/L at 25 degC and 85% RH for 24 hr; type: functional
Method in brief: (§1)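 Aphids exposed to treated leaf at 200, 50 and 12.5 mg/L. Mortality corrected for untreated controls with Abbott's formula.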

Myzus persicae [2] = experiment: Insecticidal activity against adult Myzus persicae (green peach aphid) in compound treated cabbage leaves assessed as mortality at 50 mg/L at 25 degC and 85% RH for 24 hr; type: functional; method in brief: as §1
Plutella xylostella = experiment: Larvicidal activity against second instar Plutella xylostella (diamondback moth) in compound treated cabbage leaves assessed as mortality at 600 mg/L measured after 3 days; type: functional; conditions: 72 h
Method in brief: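 Lab-reared field-collected stock (Haidian, Beijing), second-instar larvae. Leaf-dip assay: 2.0 cm cabbage leaf disks dipped 5 s in test solution, air-dried, then placed in a 6.0 cm tube lined with filter paper. Larvae added within 10 s. Mortality (%) scored 3 days after treatment, two replicates.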

Myzus persicae [3] = experiment: Insecticidal activity against adult Myzus persicae (green peach aphid) in compound treated cabbage leaves assessed as mortality at 200 mg/L at 25 degC and 85% RH for 24 hr; type: functional; method in brief: as §1
Myzus persicae [4] = experiment: Insecticidal activity against adult Myzus persicae (green peach aphid) in compound treated cabbage leaves assessed as mortality at 25 degC and 85% RH for 24 hr; type: functional
Myzus persicae [5] = experiment: Stomach toxicity in adult Myzus persicae (green peach aphid) in compound treated cabbage leaves assessed as mortality at 600 mg/L at 25 degC and 85% RH for 24 hr; type: functional, organism-based
Myzus persicae [6] = experiment: Insecticidal activity against adult Myzus persicae (green peach aphid) in compound treated cabbage leaves assessed as mortality at 600 mg/L at 25 degC and 85% RH for 24 hr; type: functional

| SMILES | mortality at 12.5 µg/mL (Myzus persicae [1]) [%] | mortality at 50 µg/mL (Myzus persicae [2]) [%] | mortality at 600 µg/mL (Plutella xylostella) [%] | mortality at 200 µg/mL (Myzus persicae [3]) [%] | LC50 (Myzus persicae [4]) [µg/mL] | Activity (Myzus persicae [5]) | mortality at 600 µg/mL (Myzus persicae [6]) [%] |
| --- | --- | --- | --- | --- | --- | --- | --- |
| CC(C)NC(=O)c1ccc(Cl)cc1C(=O)NN=Cc1ccccc1Cl | 16.3 | 12.5 | 33.3 | 28.2 | 171 (≈ 451 µM) | Active | 92.9 |
| CCCCNC(=O)c1ccc(Cl)cc1C(=O)NN=Cc1ccc(F)cc1 | 19 | 18.6 | 33.3 | 20 | 310 (≈ 825 µM) | Active | 97.7 |
| CC(C)NC(=O)c1ccc(Cl)cc1C(=O)NN=Cc1ccc(F)cc1 | 21.9 | 52.8 | 100 | 57.8 | 68.1 (≈ 188 µM) | Active | 91.3 |
| Cc1ccsc1C=NNC(=O)c1cc(Cl)ccc1C(=O)NC1CCCCC1 | 22.4 | 41.7 | 11.1 | 45.2 | 58.9 (≈ 146 µM) | Active | 90.6 |
| Cc1ccc(C=NNC(=O)c2cc(Cl)ccc2C(=O)NC2CCCCC2)o1 | 0 | 7.3 | 33.3 | 16 | 271 (≈ 700 µM) | Active | 93 |
| O=C(NN=Cc1ccc(O)cc1)c1cc(Cl)ccc1C(=O)NC1CCCCC1 | 25.7 | 19.4 | 55.6 | 24.6 | 244 (≈ 611 µM) | Active | 92.6 |
| Cc1ccsc1C=NNC(=O)c1cc(Cl)ccc1C(=O)NC(C)C | 16.3 | 25.5 | 44.4 | 56.1 | 124 (≈ 342 µM) | Active | 90.6 |
| Cc1ccc(C=NNC(=O)c2cc(Cl)ccc2C(=O)NC(C)C)s1 | 29.3 | 32.7 | 55.6 | 52.3 | 76.2 (≈ 209 µM) | Active | 100 |
| CC(C)NC(=O)c1ccc(Cl)cc1C(=O)NN=Cc1cccs1 | 24 | 30.3 | 0 | 45.5 | 70.5 (≈ 202 µM) | Active | 98.7 |
| Cc1cc(C(F)(C(F)(F)F)C(F)(F)F)ccc1NC(=O)c1cccc(I)c1C(=O)NC(C)(C)CS(C)(=O)=O [FLUBENDIAMIDE] |  |  |  |  | 184 (≈ 270 µM) |  |  |
| Cc1ccc(C=NNC(=O)c2cc(Cl)ccc2C(=O)NC(C)C)o1 | 13.8 | 16.9 | 44.4 | 50 | 122 (≈ 350 µM) | Active | 96.4 |
| O=C(NN=Cc1ccco1)c1cc(Cl)ccc1C(=O)NC1CCCCC1 | 8.2 | 20 | 33.3 | 15.7 | 221 (≈ 592 µM) | Active | 100 |
| O=C(NN=Cc1ccccc1F)c1cc(Cl)ccc1C(=O)NC1CCCCC1 | 5.9 | 8.3 | 33.3 | 23.8 | 276 (≈ 687 µM) | Active | 90.2 |
| CC(C)NC(=O)c1ccc(Cl)cc1C(=O)NN=Cc1ccc(O)cc1 | 5.4 | 16.9 | 55.6 | 55.6 | 129 (≈ 357 µM) | Active | 100 |
| CCCCNC(=O)c1ccc(Cl)cc1C(=O)NN=Cc1ccco1 | 0 | 11.7 | 44.4 | 20 | 234 (≈ 673 µM) | Active | 100 |
| O=C(NN=Cc1ccccc1Cl)c1cc(Cl)ccc1C(=O)NC1CCCCC1 | 26.2 | 28 | 66.7 | 41.3 | 148 (≈ 355 µM) | Active | 100 |
| O=C(NN=Cc1cccs1)c1cc(Cl)ccc1C(=O)NC1CCCCC1 | 19.6 | 13.5 | 33.3 | 37.8 | 113 (≈ 290 µM) | Active | 98.8 |
| CCCCNC(=O)c1ccc(Cl)cc1C(=O)NN=Cc1ccccc1F | 9.7 | 34 | 22.2 | 39.6 | 122 (≈ 324 µM) | Active | 94.6 |
| CCCCNC(=O)c1ccc(Cl)cc1C(=O)NN=Cc1cccs1 | 9.4 | 23.3 | 44.4 | 35.7 | 124 (≈ 341 µM) | Active | 98.6 |
| Cc1nn(-c2ccccc2)c(Cl)c1C=NNC(=O)c1cc(Cl)ccc1C(=O)NC1CCCCC1 | 16.7 | 9.1 | 66.7 | 9.5 | 266 (≈ 534 µM) | Active | 91.9 |
| CCCCNC(=O)c1ccc(Cl)cc1C(=O)NN=Cc1ccc(C(F)(F)F)cc1 | 12.5 | 22.9 | 33.3 | 49.3 | 130 (≈ 305 µM) | Active | 96.6 |
| CC(C)NC(=O)c1ccc(Cl)cc1C(=O)NN=Cc1ccco1 | 18.6 | 25.4 | 44.4 | 29.3 | 161 (≈ 484 µM) | Active | 100 |
